# Experimental data from ChEMBL document CHEMBL1914423, “New imidazo[2,1-b]thiazole derivatives: synthesis, in vitro anticancer evaluation, and in silico studies” (Eur J Med Chem, 2011).
# Columns and labels:
# [1] = tested on: LOX IMVI; test: Anticancer activity against human LOXIMVI cells assessed as cell growth at 10^-5 M after 48 hrs by SRB assay; assay type: functional; conditions: read-out: Activity
# Outline: (§1)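 NCI-60 single-dose screen at one concentration. Cells grown in RPMI 1640 with 5% FBS and 2 mM L-glutamine, plated at 5000–40,000 cells/well, and pre-incubated 24 h at 37 °C in 5% CO2 before DMSO-dissolved drug was added. Cells fixed with TCA, SRB-stained, absorbance read at 515 nm. Percent growth calculated against time-zero and untreated control plates.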
# [2] = tested on: IGROV-1; test: Anticancer activity against human IGROV1 cells assessed as cell growth at 10^-5 M after 48 hrs by SRB assay; assay type: functional; conditions: IGROV-1, 48 h, read-out: Activity; outline: as §1
# [3] = tested on: Malme-3M; test: Anticancer activity against human MALME-3M cells assessed as cell growth at 10^-5 M after 48 hrs by SRB assay; assay type: functional; conditions: read-out: Activity; outline: as §1
# [4] = tested on: K562; test: Anticancer activity against human K562 cells assessed as cell growth at 10^-5 M after 48 hrs by SRB assay; assay type: functional; conditions: K562, 48 h, read-out: Activity; outline: as §1
# [5] = tested on: SK-OV-3; test: Anticancer activity against human SKOV3 cells assessed as cell growth at 10^-5 M after 48 hrs by SRB assay; assay type: functional; conditions: SK-OV-3, 48 h, read-out: Activity
# [6] = tested on: ACHN; test: Anticancer activity against human ACHN cells assessed as cell growth at 10^-5 M after 48 hrs by SRB assay; assay type: functional; conditions: read-out: Activity; outline: as §1
# [7] = tested on: 786-0; test: Anticancer activity against human 786-0 cells assessed as cell growth at 10^-5 M after 48 hrs by SRB assay; assay type: functional; conditions: 786-0, 48 h, read-out: Activity; outline: as §1
# [8] = tested on: SF-295; test: Anticancer activity against human SF295 cells assessed as cell growth at 10^-5 M after 48 hrs by SRB assay; assay type: functional; conditions: SF-295, 48 h, read-out: Activity
# [9] = tested on: MDA-MB-468; test: Anticancer activity against human MDA-MB-468 cells assessed as cell growth at 10^-5 M after 48 hrs by SRB assay; assay type: functional; conditions: MDA-MB-468, 48 h, read-out: Activity
# [10] = tested on: CCRF-CEM; test: Anticancer activity against human CCRF-CEM cells assessed as cell growth at 10^-5 M after 48 hrs by SRB assay; assay type: functional; conditions: read-out: Activity; outline: as §1
# [11] = tested on: SNB-75; test: Anticancer activity against human SNB75 cells assessed as cell growth at 10^-5 M after 48 hrs by SRB assay; assay type: functional; conditions: SNB-75, 48 h, read-out: Activity
# Outline: (§2)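 NCI-60 single-dose screen: cells in RPMI 1640 with 5% FBS and 2 mM L-glutamine, plated at 5000–40,000 cells/well by doubling time, and preincubated 24 h at 37 °C. Compound given at one concentration from DMSO stock. Cells TCA-fixed and SRB-stained, absorbance at 515 nm. Percent growth relative to time-zero and untreated controls; inhibition % = 100 − growth %.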
# [12] = tested on: SK-MEL-5; test: Anticancer activity against human SK-MEL-5 cells assessed as cell growth at 10^-5 M after 48 hrs by SRB assay; assay type: functional; conditions: SK-MEL-5, 48 h, read-out: Activity
# [13] = Antiproliferative activity against human A375P cells after 48 hrs by MTT assay; assay type: functional, cell-based
# Outline: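 A375P cells in DMEM with 10% FBS at 37 °C, 5% CO2. Seeded at 5×10³ cells/well, held 24 h, then treated with 12-point 3-fold serial dilutions for 48 h. Viability by MTT reduction. IC50 values are means of triplicate experiments.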
# [14] = tested on: NCI-H460; test: Anticancer activity against human NCI-H460 cells assessed as cell growth at 10^-5 M after 48 hrs by SRB assay; assay type: functional; conditions: NCI-H460, 48 h, read-out: Activity
# [15] = tested on: MDA-MB-231; test: Anticancer activity against human MDA-MB-231 cells assessed as cell growth at 10^-5 M after 48 hrs by SRB assay; assay type: functional; conditions: MDA-MB-231, 48 h, read-out: Activity; outline: as §1
# [16] = tested on: T47D; test: Anticancer activity against human T47D cells assessed as cell growth at 10^-5 M after 48 hrs by SRB assay; assay type: functional; conditions: read-out: Activity; outline: as §2
# [17] = tested on: OVCAR-4; test: Anticancer activity against human OVCAR4 cells assessed as cell growth at 10^-5 M after 48 hrs by SRB assay; assay type: functional; conditions: OVCAR-4, 48 h, read-out: Activity
# [18] = tested on: M14; test: Anticancer activity against human M14 cells assessed as cell growth at 10^-5 M after 48 hrs by SRB assay; assay type: functional; conditions: M14, 48 h, read-out: Activity; outline: as §1
# [19] = tested on: DU-145; test: Anticancer activity against human DU145 cells assessed as cell growth at 10^-5 M after 48 hrs by SRB assay; assay type: functional; conditions: DU-145, 48 h, read-out: Activity; outline: as §1
# [20] = tested on: HT-29; test: Anticancer activity against human HT-29 cells assessed as cell growth at 10^-5 M after 48 hrs by SRB assay; assay type: functional; conditions: HT-29, 48 h, read-out: Activity; outline: as §1
# [21] = tested on: HOP-62; test: Anticancer activity against human HOP62 cells assessed as cell growth at 10^-5 M after 48 hrs by SRB assay; assay type: functional; conditions: HOP-62, 48 h, read-out: Activity; outline: as §1
# [22] = tested on: HL-60(TB); test: Anticancer activity against human HL-60(TB) cells assessed as cell growth at 10^-5 M after 48 hrs by SRB assay; assay type: functional; conditions: HL-60, 48 h, read-out: Activity
# Outline: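 NCI-60 single-dose screen. Cells in RPMI 1640 with 5% FBS and 2 mM L-glutamine were plated at 5000–40,000 cells/well and preincubated 24 h at 37 °C before one compound concentration. Time-zero plates were TCA-fixed at drug addition. For suspension cells, settled cells were fixed with cold TCA, then SRB-stained and read at 515 nm. Percent growth was calculated from time-zero, control and treated absorbances.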
# [23] = tested on: A549; test: Anticancer activity against human A549 cells assessed as cell growth at 10^-5 M after 48 hrs by SRB assay; assay type: functional; conditions: A549, 48 h, read-out: Activity; outline: as §1
# [24] = tested on: COLO 205; test: Anticancer activity against human COLO205 cells assessed as cell growth at 10^-5 M after 48 hrs by SRB assay; assay type: functional; conditions: COLO 205, 48 h, read-out: Activity; outline: as §1
# [25] = tested on: MCF7; test: Anticancer activity against human MCF7 cells assessed as cell growth at 10^-5 M after 48 hrs by SRB assay; assay type: functional; conditions: MCF7, 48 h, read-out: Activity; outline: as §1
# [26] = tested on: NCI/ADR-RES; test: Anticancer activity against human NCI/ADR-RES cells assessed as cell growth at 10^-5 M after 48 hrs by SRB assay; assay type: functional; conditions: read-out: Activity
# [27] = tested on: EKVX; test: Anticancer activity against human EKVX cells assessed as cell growth at 10^-5 M after 48 hrs by SRB assay; assay type: functional; conditions: read-out: Activity; outline: as §1
# [28] = tested on: SR; test: Anticancer activity against human SR cells assessed as cell growth at 10^-5 M after 48 hrs by SRB assay; assay type: functional; conditions: read-out: Activity; outline: as §2
SMILES,growth at 10 µM [1] [%],growth at 10 µM [2] [%],growth at 10 µM [3] [%],growth at 10 µM [4] [%],growth at 10 µM [5] [%],growth at 10 µM [6] [%],growth at 10 µM [7] [%],growth at 10 µM [8] [%],growth at 10 µM [9] [%],growth at 10 µM [10] [%],growth at 10 µM [11] [%],growth at 10 µM [12] [%],IC50 [13] [µM],growth at 10 µM [14] [%],growth at 10 µM [15] [%],growth at 10 µM [16] [%],growth at 10 µM [17] [%],growth at 10 µM [18] [%],growth at 10 µM [19] [%],growth at 10 µM [20] [%],other results
O=C(NCCNc1nccc(-c2c(-c3cccc(O)c3)nc3sccn23)n1)c1cc(C(F)(F)F)cc(C(F)(F)F)c1,90.7,93,27,96.2,96.3,88.3,101,97.1,101,84.7,87.7,81.6,> 10,107,101,88.5,129,38.2,114,63.1,growth at 10 µM [21]: 118%; growth at 10 µM [22]: 123%; growth at 10 µM [23]: 92.5%; growth at 10 µM [24]: 59.8%; growth at 10 µM [25]: 96.3%; growth at 10 µM [26]: 108%; growth at 10 µM [27]: 103%; growth at 10 µM [28]: 98.2%
O=C(NCCNc1nccc(-c2c(-c3cccc(O)c3)nc3sccn23)n1)c1ccc(N2CCOCC2)c(C(F)(F)F)c1,42.2,54.3,-4.27,63,66.4,60.8,60.1,67.5,50.2,56.9,58,40,> 10,66.9,64.9,60.1,105,19.1,94.9,68.6,growth at 10 µM [21]: 96.7%; growth at 10 µM [22]: 113%; growth at 10 µM [23]: 64.1%; growth at 10 µM [24]: 43.4%; growth at 10 µM [25]: 58.7%; growth at 10 µM [26]: 95.4%; growth at 10 µM [27]: 74%; growth at 10 µM [28]: 76.1%
O=C(NCCNc1nccc(-c2c(-c3cccc(O)c3)nc3sccn23)n1)c1cc(N2CCOCC2)cc(C(F)(F)F)c1,52.3,80.4,3.04,70.7,94,79.4,86.6,84.4,94.8,52.9,83.2,58.4,4.4,96.2,74.2,77.7,133,22.4,110,49.2,growth at 10 µM [21]: 136%; growth at 10 µM [22]: 102%; growth at 10 µM [23]: 88.6%; growth at 10 µM [24]: 32.7%; growth at 10 µM [25]: 85.4%; growth at 10 µM [26]: 103%; growth at 10 µM [27]: 88.6%; growth at 10 µM [28]: 97.3%
